# Results gathered from unrelated publications.
# Protocols differ between the studies behind these lines.
# Cell line: HepG2
# Observed: cell growth or viability
Compound,test,setting,CC50 [µM]
CCCCCCCCCCCC(=O)Nc1nc(N)nc2c1ncn2[C@H]1CO[C@@H](CO)O1,,,> 100
CC(=O)Oc1ccccc1C(=O)O,ATP luminescence,,> 1000
O=C(NCCCN1CCOCC1)c1ccc(Nc2ncc(Cl)c(-c3ccc(Cl)s3)n2)cc1,,44 h,4.9
CCc1ncn(CC(c2c[nH]c3ccc(C)cc23)c2c[nH]c3ccc(C)cc23)c1C(=O)OC,MTS,24 h,> 20
O=[N+]([O-])c1ccc(-c2nc3cccc(O)c3[nH]2)o1,resazurin,72 h,37
N=C(N)NCc1ccc(NC(=O)c2ccc(C(=O)Nc3cnc(C4=CCN(C(=N)N)CC4)cn3)cc2)cc1,MTS,24 h,585
Cc1cc(Nc2ccc(S(F)(F)(F)(F)F)cc2)n2ccnc2n1,,,> 50
CCOC(=O)c1cn(CC(c2cn(C)c3ccc(C)cc23)c2cn(C)c3ccc(C)cc23)c(C)c1C(=O)OC,MTS,24 h,> 20
COc1ccc(NC(=O)N2CCCCN3[C@H](COCCC(=O)O)[C@H](c4ccc(C#Cc5ccccc5)cc4)[C@@H]3C2)cc1,,,> 40
COC(=O)c1c(C)ncn1CC(c1cn(C)c2ccccc12)c1cn(C)c2ccccc12,MTS,24 h,> 20
CC(C)c1c(C(=O)Nc2ccccc2)c(-c2ccccc2)c(-c2ccc(F)cc2)n1CC[C@@H](O)C[C@@H](O)CC(=O)O,MTT,24 h,~100
COC(=O)c1c(C)ncn1CC(c1c[nH]c2cc(Br)ccc12)c1c[nH]c2cc(Br)ccc12,MTS,24 h,> 20
N=C(N)N1CC=C(c2coc(C(=O)Nc3ccc(C4=CCN(C(=N)N)CC4)c(F)c3)c2)CC1,MTS,24 h,129
Cc1cnc(Nc2ccc(C(=O)N3CCC(N4CCCC4)CC3)cc2)nc1-c1ccc(Cl)s1,,44 h,10.5
Cc1cn(CC(c2cn(C)c3ccccc23)c2cn(C)c3ccccc23)nn1,MTS,24 h,> 20
N=C(N)NCc1ccc(NC(=O)c2ccc(C(=O)Nc3ccc(C4=CCN(C(=N)N)CC4)nn3)cc2)cc1,MTS,24 h,326
